ABCB1 inh – blocks JC-1 efflux by human ABCB1 transporter. 0.067% of 190,000 active. P08183. inhibition, % at 6.6 µM. AID 1326. CCRF-Adr cells, flow cytometry; in the data active = inhibition above about 40%;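 note: 0% = vehicle and 100% = reference inhibitor; higher value means more JC-1 retained so stronger ABCB1 efflux block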
RAM inhibit – inhibitors of the yeast RAM network. inhibition, % at 50 µM. S. cerevisiae dse1pr::URA3 reporter, 5-FOA growth OD615, 2 d; analog-sensitive cbk1-as2 kinase mutant strain. 1.8% of 190,000 active;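 active = inhibition above a set limit, 3 SD over mean compound inhibition, cut at about 8.4% in these data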;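 note: 0% = DMSO-only wells with no growth and 100% = 10 µM 1-NA-PP1 full growth; inhibition rescues growth on 5-FOA so higher OD means more RAM inhibition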
WT yeast gro inh – growth inhibition of WT yeast, mitochondrial fusion screen; 2.1% of 190,000 active; mitochondrial fusion phenotypic screen, WT strain; AID 1362; inhibition, % at 10 µM; in the data active = inhibition above about 58%; tested in S. cerevisiae
ABCG2 inh – blocks JC-1 efflux by human ABCG2 transporter; Q9UNQ0; IgMXP3 cells, flow cytometry; inhibition, % at 6.6 µM; 0.1% of 190,000 active; AID 1325;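 active = inhibition above 80%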;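 note: 0% = DMSO and 100% = nicardipine control wells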
Target sequence (Q9UNQ0 whole entry, looked up): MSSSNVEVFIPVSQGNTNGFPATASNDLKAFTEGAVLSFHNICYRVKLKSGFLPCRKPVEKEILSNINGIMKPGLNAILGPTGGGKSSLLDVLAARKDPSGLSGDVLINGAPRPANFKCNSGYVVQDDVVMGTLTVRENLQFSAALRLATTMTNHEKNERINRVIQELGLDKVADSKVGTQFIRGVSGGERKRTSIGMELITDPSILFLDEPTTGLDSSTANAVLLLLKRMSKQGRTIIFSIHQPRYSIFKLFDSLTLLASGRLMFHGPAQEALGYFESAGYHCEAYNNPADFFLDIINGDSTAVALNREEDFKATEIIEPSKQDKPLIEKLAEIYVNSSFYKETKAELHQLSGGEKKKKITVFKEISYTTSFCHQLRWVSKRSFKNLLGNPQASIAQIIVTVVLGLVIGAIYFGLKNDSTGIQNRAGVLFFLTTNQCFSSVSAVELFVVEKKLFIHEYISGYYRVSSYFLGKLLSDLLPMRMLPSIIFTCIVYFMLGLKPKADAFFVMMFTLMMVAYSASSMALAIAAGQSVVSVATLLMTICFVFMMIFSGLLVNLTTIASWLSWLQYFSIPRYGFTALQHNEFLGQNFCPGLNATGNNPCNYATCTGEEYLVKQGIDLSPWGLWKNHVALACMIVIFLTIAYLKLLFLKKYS
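Assay system – ABCG2 IgMXP3 and barcoded ABCB1 CCRF-Adr cell mix · Input – 3 million cells/mL in well · Reagent – JC-1 fluorescent substrate · Compound – single test compound dose, 6.6 µM final · Timing – 10 min exposure at 25 °C with rotation, no wash · Detection – flow cytometry of retained JC-1 fluorescence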
L major viab – reduces viability of Leishmania major promastigotes. resazurin fluorescence viability. 9% of 200,000 active. inhibition, % at 10 µM; in the data active = inhibition above about 50%;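 note: promastigotes grown with compound for 44 hours at 28 °C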
* = called active by the depositor; . = not tested or not shown. An excerpt weighted towards active compounds, which were near 12% of everything screened.

SMILES	ABCB1 inh	RAM inhibit	WT yeast gro inh	ABCG2 inh	L major viab
COc1cc2c(cc1OC)C1(CCCC1)C(N)=C2C#N	2.2	0.9	-6.8	40.9	99.6*
O=C(NCC1CCCO1)c1cc(S(=O)(=O)Nc2ccc(Br)cc2)ccc1Cl (configuration not stated)	0.0	0.0	-7.8	-0.3	-7.4
Cc1c(C(=O)Nc2ccc3c(c2)OCCO3)sc2nc(-c3ccccc3)cn12	0.4	1.6	20.3	2.5	56.0*
COc1ccc(/C(C)=N/NC(=O)c2cc(-c3cccnc3)nc3ccccc23)cc1	1.1	2.2	2.0	10.9	-5.7
CCc1c(C)sc2nc(C(C)C)nc(SCC(=O)N3CCc4ccccc4C3)c12	0.6	6.8	61.2*	6.2	-3.7
Cn1cc([N+](=O)[O-])c(C(=O)N(Cc2ccccc2)Cc2ccccc2)n1	0.8	-0.1	3.4	4.0	37.1
CC(C)C1CC(CCNCc2ccc(N(C)C)cc2)(c2ccccc2)CCO1 (configuration not stated)	17.8	-0.4	6.4	51.2	97.6*
COc1ccc(C(=O)NC=C2C(=O)OC(C)(C)OC2=O)cc1	-0.3	0.1	-6.0	-1.1	-10.8
Cc1c(C)n(Cc2ccccc2)c2ccc(C(=O)OCCCN(C)C)cc12	0.8	0.8	87.4*	-1.2	100.3*
O=S(=O)(c1ccc2c(c1)OCCO2)N1CCN(c2ncnc3sccc23)CC1	0.2	3.4	-3.6	0.1	60.2*
O=C(Oc1cccc(NC(=O)c2cccs2)c1)c1cccc(S(=O)(=O)N2CCCC2)c1	-0.4	5.2	-29.5	-4.6	62.0*
COc1ccc(-c2ccc(/C=N/NC(=O)c3cccnc3)o2)c([N+](=O)[O-])c1	0.8	1.2	-0.3	32.7	74.8*
COc1cc(/C=C2\SC(N3CCc4ccccc4C3)=NC2=O)cc(OC)c1OC	1.4	3.0	8.4	4.3	54.2*
O=C(Nc1ccccc1)N1CCSc2ccccc21	-0.1	-1.0	3.7	-0.4	-4.5
NC(=O)C1(c2ccccc2)CCOCC1	0.0	1.2	11.4	0.0	-4.5
COc1cc(CNCCO)cc(Br)c1OCc1ccccc1	0.8	2.5	35.6	1.9	97.1*
CCc1nc(N2CCCC2)c(C#N)c2c1CCCC2	-0.3	1.1	17.4	-0.2	0.6
CC(C)=CCN1CCN(Cc2cc(C(C)C)n[nH]2)CC1CCO (configuration not stated)	0.2	-0.6	-8.0	0.5	-9.0
CN1CCN(CCCNC(=O)c2cc3c(=O)n(C)c4ccccc4c3s2)CC1	0.4	0.5	8.8	2.4	97.8*
O=C(c1sc2cc([N+](=O)[O-])ccc2c1Cl)N1CCOCC1	1.0	0.8	5.0	6.5	-7.0
COc1ccc(CC(=O)NNC(=O)c2cccnc2)cc1OC	0.7	0.5	4.1	1.1	-5.1
O=S(=O)(NCC(c1cccnc1)N1CCN(c2ccccc2)CC1)c1cc(F)ccc1F (configuration not stated)	4.1	-0.6	27.3	1.5	96.8*
Cc1cc(C)n2nc(SCCC(=O)NCc3ccccc3)nc2n1	0.2	0.6	-11.6	11.2	5.5
Cc1cccc(-c2nc3ccccc3c(=O)n2NC(=O)/C=C/c2ccc([N+](=O)[O-])cc2)c1	-1.3	4.8	9.7	-8.9	52.4*
O=C(C1=C[C@H](c2ccc(Br)cc2)C[C@H](OCCCCO)O1)N1CCN(Cc2ccccc2)CC1	3.7	3.6	-5.8	10.7	16.5
SMILES	ABCB1 inh	RAM inhibit	WT yeast gro inh	ABCG2 inh	L major viab
O=C1/C(=N/n2cnnc2)c2ccccc2N1Cc1ccccc1	0.0	3.1	4.0	0.7	85.1*
CC1(C)NC(=O)N(CCOCCOc2ccccc2-c2ccccc2)C1=O	0.9	0.0	5.8	2.1	-0.5
COc1ccc(CNC(=O)/C=C/c2ccc(S(=O)(=O)NCc3ccco3)cc2)cc1OC	0.6	2.3	-11.6	29.4	67.7*
O=C(O)C1CCN(C(=O)COc2ccc(Br)cc2)CC1	0.4	0.5	-5.5	1.3	-7.9
CCOC(=O)c1c(C)n(C)c2ccc(O)c(CN(CC)CC)c12	-0.2	0.2	-15.8	-0.4	61.9*
Cc1cc(C(=O)CSc2nc3ccccc3[nH]2)c(C)n1Cc1ccco1	1.3	5.2	16.9	14.4	94.5*
COC(=O)CNc1nc(-c2cccnc2)nc2ccccc12	0.6	1.4	5.0	6.3	8.6
COc1ccc(CNC(NC(=O)c2ccccc2)(C(F)(F)F)C(F)(F)F)cc1	-0.5	0.3	3.4	-5.9	22.1
CCOc1ccccc1OCCCCOc1ccccc1F	0.1	1.7	15.7	1.9	33.5
CC(O)CNCCCOc1cccc(Oc2ccccc2)c1 (configuration not stated)	0.2	0.6	-11.8	0.9	98.9*
C(=C\CSc1nnnn1-c1ccccc1)/CSc1nnnn1-c1ccccc1	1.2	7.8	-15.3	2.5	21.8
CCc1cccc(OCCCCNCCCOC)c1	0.4	1.3	6.7	48.7	99.2*
CN1CCN(c2nc(-c3ccccc3)nc(-c3ccccc3)c2C#N)CC1	3.2	3.2	72.9*	12.5	24.0
Cc1ccc(OCCCCNC2CCCCC2)c(C)c1	1.4	1.4	25.3	6.4	93.8*
CN1CCN(Cc2ccc(-c3ccc(Cl)cc3)o2)CC1	-0.1	-0.2	15.8	1.4	93.7*
CCC(C)C(NC(=O)C(C)NC(=O)CNC(=O)OC(C)(C)C)C(N)=O (configuration not stated)	-0.2	1.4	0.8	0.4	-1.7
CCNc1ccc(S(=O)(=O)N(C)C)cc1NCC(=O)Nc1ccc(F)c(Cl)c1	0.1	3.7	-1.1	0.8	46.5
COc1cccc(CN2CCN(CCc3ccccc3)C(CCO)C2)c1OC (configuration not stated)	0.5	0.8	-14.1	0.8	20.3
Oc1cccc2ccc[n+](CC(O)Cn3c4ccccc4c4ccccc43)c12 (configuration not stated)	0.3	6.2	-5.6	6.9	90.7*
COc1ccc(/C=C/C(=O)N2CCN(S(=O)(=O)c3ccccc3)CC2)cc1OC	1.0	0.4	31.0	5.2	7.1
CCc1n[nH]c(=S)n1/N=C/c1cc(Br)c(OC)cc1OC	0.2	0.5	25.3	5.4	-5.2
CCN1CCN(C(=O)c2ccccc2N(Cc2ccccc2)S(=O)(=O)c2ccc(C)cc2)CC1	1.3	0.6	16.0	-0.3	98.0*
CCCc1nnc(SCC(=O)N2CCCCC2C)n1CCOC (configuration not stated)	0.0	1.0	6.0	1.2	8.3
Clc1cccc(-c2cc3nc4c(c(N5CCN(c6cnccn6)CC5)n3n2)CCCC4)c1	9.3	0.9	70.2*	6.5	61.6*
CCn1c2ccccc2c2cc(C3C(C#N)=C(N)Oc4n[nH]c(COC)c43)ccc21 (configuration not stated)	0.8	2.0	8.6	3.1	88.6*
CN1CCN(C(=O)c2cc3nc(-c4ccc(F)cc4)cc(C(F)(F)F)n3n2)CC1	0.8	0.8	-2.1	6.7	3.8
